# Results reported in article PMC10785664 (ACS Omega, 2023).
# Test system: A549 cells
# Assay: MTT cell viability, antiproliferative action on A549 cells
# Type: cell-based
# Conditions: Homo sapiens, A549, 72 h, read-out: % cell viability
# Procedure, shortened: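 A549 cells in DMEM with 10% FBS and 1% penicillin-streptomycin (37 °C, 5% CO₂) were grown to 90% confluence, seeded at 2.5 × 10⁴ cells/mL in 96-well plates and left 24 h. Dosing solutions at 25, 50 and 100 µg/mL in PBS/0.2% DMSO were added in triplicate, followed by 72 h incubation. MTT (5 mg/mL) was added for 4 h, then acid-isopropanol overnight. A570/620 was read; viability was blank-corrected relative to untreated controls.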
smiles,measurement,value
"CC(=O)O[C@H]1C(=O)[C@@]2(C)[C@H]([C@H](OC(=O)c3ccccc3)[C@]3(O)C[C@H](OC(=O)[C@H](O)[C@@H](NC(=O)c4ccccc4)c4ccccc4)C(C)=C1C3(C)C)[C@]1(OC(C)=O)CO[C@@H]1C[C@@H]2O [PTX, paclitaxel]",viability at 25 µg/mL,31.2%
same,viability at 50 µg/mL,26.5%
same,viability at 100 µg/mL,20.2%
